This passage reports EC50, %max and Activity results from ChEMBL document CHEMBL2203159, “Synthesis and structure-activity relationships of fibrate-based analogues inside PPARs” (Bioorg Med Chem Lett, 2012).

The structures appear in SMILES notation.

In experiment [1] the target is T1, Peroxisome proliferator-activated receptor gamma (Homo sapiens, UniProt P37231).
T1 sequence (P37231 whole entry): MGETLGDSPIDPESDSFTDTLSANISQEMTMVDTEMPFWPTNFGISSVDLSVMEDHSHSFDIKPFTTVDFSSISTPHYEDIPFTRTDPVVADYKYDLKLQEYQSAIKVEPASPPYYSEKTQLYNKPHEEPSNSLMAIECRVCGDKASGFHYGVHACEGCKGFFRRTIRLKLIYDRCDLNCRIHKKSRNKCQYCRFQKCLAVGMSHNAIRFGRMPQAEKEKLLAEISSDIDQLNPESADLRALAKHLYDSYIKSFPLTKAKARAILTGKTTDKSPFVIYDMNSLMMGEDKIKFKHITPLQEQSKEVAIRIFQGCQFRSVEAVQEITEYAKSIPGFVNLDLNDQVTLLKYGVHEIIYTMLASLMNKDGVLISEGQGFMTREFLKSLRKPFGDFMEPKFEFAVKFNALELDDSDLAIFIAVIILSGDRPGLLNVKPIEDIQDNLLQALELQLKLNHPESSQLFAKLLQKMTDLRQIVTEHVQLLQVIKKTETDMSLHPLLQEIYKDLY
In words: Transactivation of human GAL4-fused PPARgamma ligand binding domain transfected in HEK293 cells after 18 hrs by dual luciferase reporter gene assay. Format: cell-based.

The target of experiment [2] is T2, Peroxisome proliferator-activated receptor alpha (Homo sapiens) (UniProt Q07869).
T2 sequence (whole entry): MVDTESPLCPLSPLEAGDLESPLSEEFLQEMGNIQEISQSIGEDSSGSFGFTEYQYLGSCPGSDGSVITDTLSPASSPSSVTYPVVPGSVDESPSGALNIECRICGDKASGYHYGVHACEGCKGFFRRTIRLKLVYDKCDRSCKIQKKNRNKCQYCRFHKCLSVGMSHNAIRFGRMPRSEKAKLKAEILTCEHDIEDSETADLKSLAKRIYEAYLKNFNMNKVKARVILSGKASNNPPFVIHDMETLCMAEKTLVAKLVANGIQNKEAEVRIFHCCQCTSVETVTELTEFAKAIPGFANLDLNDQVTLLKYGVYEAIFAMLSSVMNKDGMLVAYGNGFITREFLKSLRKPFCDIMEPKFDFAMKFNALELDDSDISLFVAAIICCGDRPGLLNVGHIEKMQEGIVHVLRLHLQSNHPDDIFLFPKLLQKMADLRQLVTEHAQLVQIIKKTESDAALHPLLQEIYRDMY
The experiment is described as follows: Transactivation of human GAL4-fused PPARalpha ligand binding domain transfected in HEK293 cells at 150 uM after 18 hrs by dual luciferase reporter gene assay relative to clofibric acid. It counts as cell-based. The method in brief: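 This is a GAL4–PPAR transactivation assay in HEK293 cells with a GAL4-responsive luciferase reporter, run in at least two separate experiments. Efficacy is the percentage of the maximum fold induction obtained with the reference agonist clofibric acid. Results are given ± SEM.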

Experiment [3] concerns the target T3, Peroxisome proliferator-activated receptor alpha (Homo sapiens, UniProt Q07869).
T3 sequence (Q07869 whole entry): T2 sequence (whole entry)
In words: Transactivation of human GAL4-fused PPARalpha ligand binding domain transfected in HEK293 cells after 18 hrs by dual luciferase reporter gene assay. It counts as cell-based. The method in brief:
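HEK293 cells carried a GAL4–PPAR chimera and a GAL4-responsive luciferase reporter in a transactivation assay. Compounds were tested at 1 to 150 µM in at least two separate experiments, and results are given ± SEM.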

The target in experiment [4] is T2, Peroxisome proliferator-activated receptor alpha (Homo sapiens). The experiment is described as follows: Transactivation of PPARalpha in human HepG2 cells assessed as increase in CPT1A mRNA expression after 48 hrs by RT-qPCR analysis.

Regarding `CC(C)(Oc1ccc(CCCOc2nc3ccccc3s2)cc1)C(=O)O`, the figures for the EC50 in experiment [1] (read-out: EC50) and in experiment [3] (read-out: EC50) were 7.9 µM and 45.8 µM, respectively. Further, the %max in experiment [2] was 100%.

Turning to `CC(C)(Oc1ccc(CCOc2ccc(Oc3ccccc3)cc2)cc1)C(=O)O`, the EC50 in experiment [1] (read-out: EC50) is 6.9 µM; in experiment [3] (hek293), “Not Active”.

With `CC(C)(Oc1ccc(CCOc2ccc(/C=C/c3ccccc3)cc2)cc1)C(=O)O`, the EC50 in experiment [1] (read-out: EC50) was 12.6 µM; in experiment [3] (read-out: EC50) it was 11.6 µM. This compound gave a %max in experiment [2] of 81%.

For the compound `CC(C)(Oc1ccc(COc2ccc(C(=O)c3ccccc3)cc2)cc1)C(=O)O`, the EC50 in experiment [1] (read-out: EC50) is 5.4 µM; in experiment [3] (hek293), “Not Active”.

Consider `CC(C)(Oc1ccc(CCCOc2ccc(C(=O)/C=C/c3ccccc3)cc2)cc1)C(=O)O`, for which the figures for the EC50 in experiment [1] (read-out: EC50) and in experiment [3] (hek293) were 0.8 µM and “Not Active”, respectively.

As for `CC(C)(Oc1ccc(CO)cc1)C(=O)O`, the EC50 worked out at 30 µM in experiment [1] (read-out: EC50) and 34.5 µM in experiment [3] (read-out: EC50). The compound also displayed a %max in experiment [2] of 119%.

With `CC(C)(Oc1ccc(CCCOc2ccc(/N=N/c3ccccc3)cc2)cc1)C(=O)O`, the figures for the EC50 in experiment [1] (read-out: EC50) and in experiment [3] (read-out: EC50) were 10 µM and 42.8 µM, respectively. In experiment [2], this compound yielded a %max of 81%.

Consider `CC(C)(Oc1ccc(CCCOc2ccc(C(=O)c3ccccc3)cc2)cc1)C(=O)O`, for which the EC50 in experiment [1] (read-out: EC50) is 5.8 µM; in experiment [3] (hek293), “Not Active”.

As to `CC(C)(Oc1ccc(COc2nc3ccccc3s2)cc1)C(=O)O`, the EC50 in experiment [1] (read-out: EC50) is 32 µM; in experiment [3] (read-out: EC50) it was 44.6 µM. In experiment [2], the %max came out at 125%.

In the case of `CC(C)(Oc1ccc(Cl)cc1)C(=O)O` [CLOFIBRIC ACID], in experiment [1] (hek293), the EC50 entry was “Not Active”.

Take `CC(C)(Oc1ccc(CCCOc2ccc(/C=C/c3ccccc3)cc2)cc1)C(=O)O`: the EC50 was 0.8 µM in experiment [1] (read-out: EC50) and 9.9 µM in experiment [3] (read-out: EC50). Also, the %max in experiment [2] is 125%.

The compound `CC(C)(Oc1ccc(COc2ccc(/N=N/c3ccccc3)cc2)cc1)C(=O)O` showed a %max in experiment [2] of 350%. Besides, the EC50 in experiment [3] (read-out: EC50) was 5.6 µM.

As for `CC(C)(Oc1ccc(CCO)cc1)C(=O)O`, the EC50 result was “Not Active” in experiment [1] (hek293) and 75.1 µM in experiment [3] (read-out: EC50). In experiment [2], this compound gave a %max of 94%.

For `CCc1ccc(CCOc2ccc(CC3SC(=O)NC3=O)cc2)nc1` (configuration not stated) [PIOGLITAZONE], in experiment [3] (hek293), the EC50 result is given as “Not Active”.

As for `CC(C)(Oc1ccc(CCOc2nc3ccccc3s2)cc1)C(=O)O`, the EC50 in experiment [1] (read-out: EC50) came out at 39.3 µM; in experiment [3] (read-out: EC50), 18.3 µM. The compound further returned a %max in experiment [2] of 169%.

`CC(C)(Oc1ccc(CCOc2ccc(C(=O)/C=C/c3ccccc3)cc2)cc1)C(=O)O`: the EC50 in experiment [1] (read-out: EC50) stood at 5.9 µM; in experiment [3] (read-out: EC50), 64 µM. The compound further gave a %max in experiment [2] of 118%.

Take `CC(C)(Oc1ccc(CCCO)cc1)C(=O)O`: the EC50 entry was “Not Active” in experiment [1] (hek293) and 30.6 µM in experiment [3] (read-out: EC50). In experiment [2], this compound had a %max of 181%.

Turning to `CC(C)(Oc1ccc(CCOc2ccc(/N=N/c3ccccc3)cc2)cc1)C(=O)O`, the results for the EC50 in experiment [1] (read-out: EC50) and in experiment [3] (read-out: EC50) were 1.4 µM and 0.6 µM, respectively. In addition, in experiment [2], the %max was found to be 158%. For the same compound, the Activity result in experiment [4] was “Dose-dependent effect”.

As for `CC(C)(Oc1ccc(COc2ccc(C(=O)/C=C/c3ccccc3)cc2)cc1)C(=O)O`, the EC50 result in experiment [1] (hek293) and in experiment [3] (hek293) was “Not Active” in each case.

Consider `CC(C)(Oc1ccc(COc2ccc(Oc3ccccc3)cc2)cc1)C(=O)O`, for which the figures for the EC50 in experiment [1] (read-out: EC50) and in experiment [3] (hek293) were 0.8 µM and “Not Active”, respectively.

`CC(C)(Oc1ccc(COc2ccc(/C=C/c3ccccc3)cc2)cc1)C(=O)O`: the EC50 in experiment [1] (read-out: EC50) is 6 µM; in experiment [3] (read-out: EC50), 40.5 µM. The compound further showed a %max in experiment [2] of 156%.

As for `CC(C)(Oc1ccc(CCOc2ccc(C(=O)c3ccccc3)cc2)cc1)C(=O)O`, the EC50 was 54.6 µM in experiment [1] (read-out: EC50) and “Not Active” in experiment [3] (hek293).

In the case of `CC(C)(Oc1ccc(CCCOc2ccc(Oc3ccccc3)cc2)cc1)C(=O)O`, the EC50 is 75.2 µM in experiment [1] (read-out: EC50) and “Not Active” in experiment [3] (hek293).
